Screening results deposited in PubChem by Broad Institute.
S100A4 MyoIIA: inhibitors of human S100A4 binding to myosin IIA peptide; inhibition, % at 10.7 µM; hit rate 0.14% among 360,000; S100A4/TAMRA-MyoIIA peptide fluorescence polarization; P26447;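 active = mean inhibition of at least 70% across replicates, with every replicate also reaching that level; inconclusive = mean inhibition reaches 70% but some replicates fall short; inactive = mean inhibition below 70%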
Target sequence (P26447 whole entry, looked up): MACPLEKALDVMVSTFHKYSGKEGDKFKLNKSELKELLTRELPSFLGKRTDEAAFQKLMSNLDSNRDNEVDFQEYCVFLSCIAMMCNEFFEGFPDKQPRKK
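Test system: S100A4 monomer protein. Medium: HEPES buffer with Ca2+, pH 7.2. Reagent: fluorescent myosin IIA peptide, 5 nM. Compound dosing: single-point compound testing. Timing: 5 min between mix addition and reading. Benchmarks: DMSO neutral and TFP positive wells.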
SIRT5 inh: inhibitors of human sirtuin-5 desuccinylase; Q9NXA8; Purified SirT5, succinyl-peptide AMC, trypsin-coupled fluorescence; inhibition, % at 15 µM; hit rate 1.1% among 330,000; AID 652115; in the data active = inhibition above about 15%; inconclusive = no clear call, values can overlap the other calls
Target sequence (Q9NXA8 whole entry, looked up): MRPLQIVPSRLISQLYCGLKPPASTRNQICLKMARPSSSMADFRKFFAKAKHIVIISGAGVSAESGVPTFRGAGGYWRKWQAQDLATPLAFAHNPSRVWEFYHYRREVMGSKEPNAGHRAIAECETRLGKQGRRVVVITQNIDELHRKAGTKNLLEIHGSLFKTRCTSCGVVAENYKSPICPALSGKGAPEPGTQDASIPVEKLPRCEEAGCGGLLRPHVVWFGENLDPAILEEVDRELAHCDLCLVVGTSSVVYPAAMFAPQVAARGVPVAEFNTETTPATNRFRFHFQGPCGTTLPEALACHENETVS
PGC1a acetyl inh: lowers PGC1a acetylation signal in U2OS cells | AlphaScreen anti-acetyl-lysine; with virally co-expressed GCN5 acetyltransferase | inhibition, % at 15.6 µM | hit rate 0.17% among 350,000;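 active = every replicate shows inhibition of at least 40%; inconclusive = mean inhibition at least 40% but some replicate below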
C2C12 statin: suppression of simvastatin myotoxicity; C2C12 myotubes + simvastatin, ATP luminescence, 48 h; scaled: DMSO 0, geranylgeraniol control 100; hit rate 0.78% among 330,000; rescue of ATP level, % at 7.49 µM; AID 602340;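 active = mean ATP rescue above about 67%, or every replicate alone reaching that limit, limit read from the data, passing the limit was not always enough; inconclusive = no clear call, values can overlap the other calls; inactive = mean under the limit and some replicate under it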;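 also: myotubes were challenged with 10 µM simvastatin during compound exposure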
DENV2 CPE rescue: DENV2-induced cell death inhibition; DENV2-infected cells, cytopathic effect rescue, plate reader; CPE inhibition, % at 9.99 µM; hit rate 1.7% among 350,000; in the data active = CPE inhibition above about 20%, passing the limit was not always enough; inconclusive = no clear call, values can overlap the other calls; tested in BHK-21 cells
Each line names hits and unclear results; the compound was inactive in the other large screens. Shown are actives, neighbours in structure and some others; about 2.9% of the full set was active somewhere.

CCC(=O)N1C[C@H](O)COC[C@@H]2O[C@H](CC(=O)NC)CC[C@H]21	none
O=C(COC(=O)/C=C/c1ccc(S(=O)(=O)N2CCOCC2)cc1)NCc1ccc(Cl)cc1	SIRT5 inh 25
C[C@@H]1CN([C@@H](C)CO)C(=O)c2cc(NC(=O)c3ccncc3)ccc2O[C@H]1CN(C)C(=O)NC1CCCCC1	DENV2 CPE rescue 35
O=C(Nc1ccccc1F)N[C@H]1CC[C@H](CCNC(=O)C2CCCC2)O[C@@H]1CO	none
CSc1ccccc1OCc1cc(C(=O)N(C)C2CCCc3ccccc32)no1 (centres undefined)	SIRT5 inh 19.7
COc1cc(/C=C/C(=O)OCC(=O)Nc2cc(S(=O)(=O)N3CCOCC3)ccc2Cl)cc(OC)c1OC	C2C12 statin 109
Cc1ccc2nc(N3C(=O)C(O)=C(C(=O)c4ccco4)C3c3ccc(O)cc3)sc2c1 (centres undefined)	none (no result: PGC1a acetyl inh)
CO[C@H]1CN(C)C(=O)c2cc(NC(=O)Nc3ccccc3Cl)ccc2OC[C@H](C)NC[C@H]1C	none
CC(C)NC(=O)N(C)C[C@H]1Oc2c(cccc2N(C)C)C(=O)N([C@@H](C)CO)C[C@H]1C	DENV2 CPE rescue 22
COCC(=O)N1CC2(C1)[C@H](c1ccc(-c3cccc(C)c3)cc1)[C@H](CO)N2C(=O)C1CC1	DENV2 CPE rescue 48.9 (no result: C2C12 statin)
COc1ccc(CN(C)C[C@@H]2OCCCC[C@@H](C)Oc3ccc(NS(=O)(=O)c4cccs4)cc3C(=O)N([C@H](C)CO)C[C@@H]2C)cc1	none (no result: C2C12 statin)
O=C(O)c1ccccc1SCc1cn2cc(Cl)ccc2n1	none (no result: PGC1a acetyl inh, C2C12 statin)
O=C(C[C@@H]1CC[C@H]2[C@@H](COC[C@@H](O)CN2CC2CCCCC2)O1)NCc1ccc(F)cc1	S100A4 MyoIIA 115.8
Cc1cc(C(=O)c2ccccc2)cc(C)c1O	none (no result: SIRT5 inh, PGC1a acetyl inh, C2C12 statin)
C[C@@H]1CCCCO[C@@H](CN(C)Cc2ccccc2)[C@H](C)CN([C@@H](C)CO)C(=O)c2cc(NC(=O)Nc3cccc4ccccc34)ccc2O1	none (no result: C2C12 statin)
C=CCNC(=O)c1c(CSc2ccc(Cl)cc2)noc1C(=O)NCCC	none (no result: S100A4 MyoIIA, SIRT5 inh, DENV2 CPE rescue)
CCCC#Cc1ccc([C@H]2[C@H]3CN(S(=O)(=O)c4ccccc4C)CC(=O)N3[C@H]2CO)cc1	none (no result: C2C12 statin)
O=C(OCc1cn([C@@H]2CN(C(=O)C3CCCCC3)[C@@H](c3ccccc3)C[C@H]2O)nn1)c1ccccc1	none
O=C(CCn1cccc1)NC1CCCc2ccccc21 (centres undefined)	C2C12 statin 152 (no result: S100A4 MyoIIA, SIRT5 inh, DENV2 CPE rescue)
O=C(NC[C@H]1[C@H](c2ccccc2)[C@H](CO)N1Cc1cccnc1)c1ccccn1	SIRT5 inh 17
COc1ccc(Cn2nnnc2CN2CCOCC2)cc1	none (no result: DENV2 CPE rescue)
C[C@@H]1CCCCO[C@@H](CN(C)C(=O)CCCN(C)C)[C@@H](C)CN([C@H](C)CO)C(=O)c2cc(NC(=O)Cc3ccccc3)ccc2O1	DENV2 CPE rescue 142 (no result: C2C12 statin)
COc1ccc(CC(N)c2csc(NC(=O)c3ccc(OC)cc3)n2)cc1 (centres undefined)	DENV2 CPE rescue 36.8 (no result: PGC1a acetyl inh)
CC(C)(O)C#Cc1ccc([C@@H]2[C@@H](CO)N3CCCCN(S(C)(=O)=O)C[C@@H]23)cc1	none (no result: S100A4 MyoIIA, SIRT5 inh, DENV2 CPE rescue)
CC(C)NC(=O)Nc1ccc2c(c1)C(=O)N([C@@H](C)CO)C[C@H](C)[C@H](CN(C)Cc1ccncc1)OCCCC[C@H](C)O2	none (no result: C2C12 statin)
C=CC[C@@H](CC(=O)N(CCO)Cc1ccccc1)C(=O)N[C@H](COC(=O)[C@@H](CC=C)CC(=O)OC(C)(C)C)c1ccccc1	SIRT5 inh 20.2
O=C(NC1CCCCC1)c1ccc([N+](=O)[O-])o1	C2C12 statin 69.4 (no result: S100A4 MyoIIA, SIRT5 inh, PGC1a acetyl inh, DENV2 CPE rescue)
COc1cccc(C2c3[nH]c4ccccc4c3C[C@H]3C(=O)N(c4ccccc4C(=O)N4CCC(C(=O)O)CC4)C(=O)N23)c1 (some centres undefined)	DENV2 CPE rescue 82.7
